Active and inactive are the calls of the source. No cut-off for these calls is given here.
What was measured:
[1] = system: Radical scavenging activity; assay: Antioxidant activity assessed as DPPH radical scavenging activity up to 100 uM by spectrophotometry; assay type: functional
[2] = system: Radical scavenging activity; assay: Antioxidant activity assessed as DPPH radical scavenging activity by spectrophotometry; assay type: functional
In short: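 DPPH• in methanol, prepared daily and kept from light; 0.5 mL test solution in methanol (4-25 µM) added to 0.5 mL of 100 µM DPPH•. Absorbance read at 518 nm at intervals until equilibrium, with a methanol blank; triplicates, five analyte concentrations. %DPPH• remaining = Af/A0×100; concentration plotted against % remaining to get the 50% scavenging value.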

SMILES | EC50 [2] [µM] | Activity [1]
O=C(O)c1ccccc1-c1cc2cccc(O)c2oc1=O | – | inactive
O=C(O)c1ccccc1-c1cc2cc(O)ccc2oc1=O | – | inactive
O=C(O)c1ccccc1-c1cc2c(O)cccc2oc1=O | – | inactive
O=C(O)c1ccccc1-c1cc2cc(Br)ccc2oc1=O | – | inactive
O=C(O)c1cc(O)c(O)cc1-c1cc2cc(O)c(O)cc2oc1=O | 5.3 | –
O=C(O)c1cc(O)c(O)cc1-c1cc2c(O)cccc2oc1=O | 6.86 | –
O=C(O)c1cc(O)c(O)cc1-c1cc2cc(O)ccc2oc1=O | 3.17 | –
O=C(O)c1ccccc1-c1cc2ccc(O)cc2oc1=O | – | inactive
O=C(O)c1cc(O)c(O)c(O)c1 [GALLIC ACID] | 5.34 | –
O=C(O)c1cc(O)c(O)cc1-c1cc2ccc(O)cc2oc1=O | 6.02 | –
O=C(O)c1ccccc1-c1cc2ccccc2oc1=O | – | inactive

The next lines start with results.

EC50 [2] [µM] | SMILES | Activity [1]
9.34 | Cc1c(C)c2c(c(C)c1O)CCC(C)(C(=O)O)O2 (stereo not given) [TROLOX] | –
9.48 | O=C(O)/C=C/c1ccc(O)c(O)c1 [CAFFEIC ACID] | –
3.39 | O=C(O)c1cc(O)c(O)cc1-c1cc2ccc(O)c(O)c2oc1=O | –
8.83 | O=C(O)c1ccc(O)c(O)c1 [PROTOCATECHUIC ACID] | –
5.14 | O=C(O)c1cc(O)c(O)cc1-c1cc2ccccc2oc1=O | –
5.32 | O=C(O)c1ccccc1-c1cc2cc(O)c(O)cc2oc1=O | –
4.02 | O=C(O)c1cc(O)c(O)cc1-c1cc2cc(Br)ccc2oc1=O | –
3.59 | O=C(O)c1ccccc1-c1cc2ccc(O)c(O)c2oc1=O | –
4.09 | O=C(O)c1cc(O)c(O)cc1-c1cc2cccc(O)c2oc1=O | –

Reference: ChEMBL document CHEMBL3232778, “One-pot synthesis and radical scavenging activity of novel polyhydroxylated 3-arylcoumarins” (Eur J Med Chem, 2014)
